This is an account of results in ChEMBL document CHEMBL5096187, “Efficient Synthesis and Bioevaluation of Novel Dual Tubulin/Histone Deacetylase 3 Inhibitors as Potential Anticancer Agents” (J Med Chem, 2021).

The target in series [1] is T1, Tubulin (Sus scrofa) (UniProt P02554+P02550). As to the kind of experiment: Inhibition of pig brain tubulin polymerization in mouse B16-F10 cells assessed as disruption of microtubule network at 100 nM measured for 6 hrs by immunofluorescence assay. The format is cell-based. The method, boiled down:
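B16-F10 cells on glass coverslips exposed 6 h to test agent or 0.1% DMSO vehicle, fixed in 4% paraformaldehyde, permeabilized with 0.2% Triton X-100 in PBS, blocked 30 min with goat serum, then anti-β-tubulin monoclonal 1 h at 37 °C, fluorescent secondary and DAPI nuclear stain. Microtubule network judged by fluorescence or confocal microscopy.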

The nature of series [2]: Hepatotoxicity in C57BL/6 mouse assessed as effect on AST level in serum. The format is toxicity.
Series [3] can be described thus: Hepatotoxicity in C57BL/6 mouse assessed as effect on ALB level in serum. The format is toxicity.
Series [4] can be described thus: Antiproliferative activity against human YCC3/7 cells assessed as inhibition of cell viability. The format is functional, cell-based.
Series [5] can be described thus: Nephrotoxicity in C57BL/6 mouse assessed as effect on creatinine level in serum. The format is toxicity. To be noted: in vivo.
In series [6] the test system is B16-F10. The experiment in a line: Antitumor activity against mouse B16-F10 cells allografted in C57BL/6 mouse assessed as tumor growth inhibition at 10 mg/kg, ip administered for 14 days. To be noted: B16-F10, 336 h, time 14 day, read-out: TGI. The format is functional. The method, boiled down: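 C57BL/6 mice were inoculated subcutaneously with 3×10⁵ B16-F10 cells in PBS and randomized (n = 8). Drugs in ethanol/polyoxyethylene castor oil/saline (1.25:1.25:7.5) or vehicle alone were given i.p. once daily for 14 days. Mice were sacrificed at day 14 and tumors weighed; TGI(%) = [1 − Wt/Wv] × 100 using mean tumor weights.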

The subject of series [7] is B16-F10. The experiment in a line: Induction of cell cycle arrest in mouse B16-F10 cells assessed as accumulation of cells in G2/M phase at 50 nM measured after 48 hrs by PI/RNaseA staining based flow cytometry analysis (Rvb= 5.76%). The format is functional. (Flow cytometry measures light scatter and fluorescence of single cells or particles in a stream.)
For series [8], the target named is T2, Protein deacetylase HDAC6 (Homo sapiens, UniProt Q9UBN7).
T2 sequence (Q9UBN7 whole entry): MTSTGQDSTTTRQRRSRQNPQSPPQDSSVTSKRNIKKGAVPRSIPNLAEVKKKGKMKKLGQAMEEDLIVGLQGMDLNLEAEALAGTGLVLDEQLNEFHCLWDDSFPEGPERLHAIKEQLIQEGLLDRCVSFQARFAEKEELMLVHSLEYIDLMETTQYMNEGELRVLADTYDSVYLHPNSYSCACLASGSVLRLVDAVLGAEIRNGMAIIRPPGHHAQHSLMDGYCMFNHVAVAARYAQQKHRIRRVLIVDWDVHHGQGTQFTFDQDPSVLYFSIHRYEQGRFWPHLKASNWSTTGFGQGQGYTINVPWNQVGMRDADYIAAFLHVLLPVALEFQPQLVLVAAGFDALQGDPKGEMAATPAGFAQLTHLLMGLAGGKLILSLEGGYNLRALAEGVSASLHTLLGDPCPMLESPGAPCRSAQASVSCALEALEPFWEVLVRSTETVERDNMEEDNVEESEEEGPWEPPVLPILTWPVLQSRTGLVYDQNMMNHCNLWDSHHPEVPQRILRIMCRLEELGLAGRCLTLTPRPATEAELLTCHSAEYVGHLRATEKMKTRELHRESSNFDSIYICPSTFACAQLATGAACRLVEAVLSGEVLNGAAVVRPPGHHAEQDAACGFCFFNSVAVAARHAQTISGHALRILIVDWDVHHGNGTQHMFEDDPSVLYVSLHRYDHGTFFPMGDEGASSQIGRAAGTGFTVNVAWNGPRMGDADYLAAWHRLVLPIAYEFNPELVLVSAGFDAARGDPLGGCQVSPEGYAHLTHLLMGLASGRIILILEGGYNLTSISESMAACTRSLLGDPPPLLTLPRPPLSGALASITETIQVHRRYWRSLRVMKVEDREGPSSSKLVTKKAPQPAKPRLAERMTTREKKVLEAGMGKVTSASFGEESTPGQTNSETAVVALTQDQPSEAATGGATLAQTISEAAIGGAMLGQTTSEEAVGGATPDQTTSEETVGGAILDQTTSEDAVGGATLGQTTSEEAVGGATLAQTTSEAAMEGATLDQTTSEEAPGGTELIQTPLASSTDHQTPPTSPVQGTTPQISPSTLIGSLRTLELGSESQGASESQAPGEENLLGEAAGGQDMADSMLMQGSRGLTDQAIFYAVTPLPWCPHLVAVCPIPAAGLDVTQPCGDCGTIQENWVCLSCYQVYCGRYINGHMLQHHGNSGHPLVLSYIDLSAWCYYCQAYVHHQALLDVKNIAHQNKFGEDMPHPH
The experiment in a line: Inhibition of full length N-terminal GST-tagged human recombinant HDAC6 (1 to 1215 residues) expressed in Baculovirus infected Sf9 cells using Ac-Leu-Gly-Lys (Ac)-AMC as substrate pretreated for 5 mins followed by substrate addition and measured after 30 mins. The method, boiled down: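 HDAC6 at 15 ng/well in Tris buffer pH 8.0 with MgCl2, BSA, NaCl and KCl. Ten 3-fold dilutions preincubated 5 min at room temperature, then 10 μM Ac-Leu-Gly-Lys(Ac)-AMC for 30 min at 37 °C. IC50 by normalized dose–response nonlinear fit; performed at least three times.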

Series [9] relates to B16-F10. As to the kind of experiment: Induction of apoptosis in mouse B16-F10 cells assessed as viable cells at 50 nM incubated for 48 hrs by Annexin V-FITC/PI analysis (reference value: 98.3 %). The format is functional. To be noted: read-out: Activity.
Series [10] deals with B16-F10. As to the kind of experiment: Antiproliferative activity against mouse B16-F10 cells assessed as inhibition of cell viability measured for 48 hrs by microplate reader based MTT assay. The format is functional. To be noted: B16-F10, 48 h. The method, boiled down: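 Cells grown in RPMI-1640 with 10% FBS and seeded at 5000 cells/well. After overnight attachment, compound was added in medium with 0.1% DMSO for 48 h at 37 °C. Read-out was MTT for HCT-116, B16-F10 and A549, and CCK-8 for Jurkat (0.5 mg/mL, 4 h), with absorbance at 570 nm. IC50 from nonlinear regression; at least three independent experiments.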
On the technique in general: Tetrazolium dyes change colour on reduction, which living cells bring about.

The test system of series [11] is B16-F10. As to the kind of experiment: Inhibition of colony formation in mouse B16-F10 cells assessed as reduction in number of colonies incubated for 24 hrs. The format is functional, cell-based. The following applies: dose 25-100 nM, DDE = dose-dependent effect. The method in brief:
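1000 B16-F10 cells seeded and cultured 24 h at 37 °C, then exposed to compound for 24 h. Medium was then replaced and cells grown 10–14 days. Colonies fixed with 4% paraformaldehyde for 30 min, stained with 0.1% crystal violet for 15 min, and counted; n = 3 versus DMSO.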

The target of series [12] is T1, Tubulin (Sus scrofa). As to the kind of experiment: Inhibition of pig brain tubulin polymerization measured after 20 mins by spectrometric method. To be noted: dose 0.8-25 µM, DDE = dose-dependent effect. The method in brief: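 Tubulin purified from pig brain microtubule protein (three assembly/disassembly cycles, then phosphocellulose chromatography). Tubulin mixed with compound in PEM buffer (100 mM PIPES, 1 mM MgCl₂, 1 mM EGTA) plus 1 mM GTP and 5% glycerol. Polymerization followed at 340 nm, 37 °C. Inhibition versus vehicle at 20 min; plateau absorbance used.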

The subject of series [13] is B16-F10. The experiment in a line: Induction of cell cycle arrest in mouse B16-F10 cells assessed as accumulation of cells in G2/M phase at 100 nM measured after 48 hrs by PI/RNaseA staining based flow cytometry analysis (Rvb= 5.76%). The format is functional.

Activity calls are given as the source filed them. The rule behind the calls is not given here.

T1 sequence (P02550 whole entry, looked up): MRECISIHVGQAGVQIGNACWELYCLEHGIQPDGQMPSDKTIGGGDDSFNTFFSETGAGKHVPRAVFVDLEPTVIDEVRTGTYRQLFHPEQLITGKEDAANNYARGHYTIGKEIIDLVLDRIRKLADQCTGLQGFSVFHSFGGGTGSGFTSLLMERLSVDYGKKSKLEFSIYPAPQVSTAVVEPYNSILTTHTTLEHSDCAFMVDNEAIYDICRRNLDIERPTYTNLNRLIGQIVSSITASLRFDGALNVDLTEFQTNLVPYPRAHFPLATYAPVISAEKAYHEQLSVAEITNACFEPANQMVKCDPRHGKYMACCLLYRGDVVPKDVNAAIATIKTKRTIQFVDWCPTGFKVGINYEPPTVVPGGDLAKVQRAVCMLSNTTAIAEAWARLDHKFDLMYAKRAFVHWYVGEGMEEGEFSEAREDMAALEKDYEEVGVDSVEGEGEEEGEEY
T1 sequence (P02554 whole entry, looked up): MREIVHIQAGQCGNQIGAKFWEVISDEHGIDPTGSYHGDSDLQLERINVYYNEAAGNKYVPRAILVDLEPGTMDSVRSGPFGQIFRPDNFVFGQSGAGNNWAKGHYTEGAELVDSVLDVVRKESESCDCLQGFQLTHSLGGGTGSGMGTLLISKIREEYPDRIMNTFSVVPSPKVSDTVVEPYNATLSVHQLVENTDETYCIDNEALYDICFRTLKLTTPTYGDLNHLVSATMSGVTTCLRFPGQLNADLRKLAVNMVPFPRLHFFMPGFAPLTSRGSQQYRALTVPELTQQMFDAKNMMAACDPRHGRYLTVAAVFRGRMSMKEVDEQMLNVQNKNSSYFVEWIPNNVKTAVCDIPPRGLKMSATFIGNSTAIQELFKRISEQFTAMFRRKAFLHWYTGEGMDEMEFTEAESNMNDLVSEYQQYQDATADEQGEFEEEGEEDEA

With `COc1cc(C(=O)c2csc(-c3ccc(NC(=O)CCCC(=O)Nc4ccccc4N)cc3)n2)cc(OC)c1OC`, in series [1], the inhibition entry is “Active”. Further, the Activity result in series [2] was “Non-Toxic”; in series [3], “Non-Toxic”; in [5] it was “Non-Toxic”; in series [7] it was 66.32%; in [11] it was “Dde”; in series [13] it was 83.26%. Besides, the IC50 amounted to 560 nM in series [4], 31000 nM in series [8] and 70 nM in [10]. Further, the inhibition in vivo at 10 mg/kg in series [6] amounted to 70%. The viability at 0.05 µM in series [9] was found to be 58.9%. Also, the inhibition entry in series [12] is “Dde”.

As a reminder, the IC50 is the point on the concentration scale where inhibition reaches its midpoint.
